From ChEMBL document CHEMBL4513216, “Probing the Open Global Health Chemical Diversity Library for Multistage-Active Starting Points for Next-Generation Antimalarials” (ACS Infect Dis, 2020) come the findings set out here.

Structures are written as SMILES.

This series is described as follows: Toxicity liver stage against HepG2, at 10uM. Type of series: cell-based. On the set-up: test concentration 10 uM, cell line HepG2-A16-CD81EGFP. The note with it: human, HepG2-A16-CD81EGFP cells; read-out: INHIBITION
Summed up: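 Uninfected HepG2-A16-CD81EGFP cells, 3 × 10^3 per well, 1536-well, plated on prespotted compound at 10 μM final, parasite-free screening media added to match infected plates; puromycin 10 μM positive, DMSO 0.5% negative; run in parallel with 48 h PbLuc assay at 37 °C, 5% CO2; viability by CellTiter-Glo luminescence, normalized to controls.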
`CC[C@H]1CN(S(=O)(=O)c2ccccc2)CC[C@H]1CC(=O)O`: the cytotoxicity at 10 µM came out at 1.7%.
Then `CC(=O)N1N=C(c2ccccc2)OC1C(=O)NCCc1cccc(F)c1` (configuration not stated), with -1.08%; and `CS(=O)(=O)N1CCc2ncc(CNC(=O)C3CCC3)n2CC1`, with 10.9%.
For the compound `Cc1cc(O)c(OCC(=O)Nc2nccs2)cn1`, the cytotoxicity at 10 µM is 4.07%.
Take `Cc1nccc([C@@H]2C[C@@H]3CCN(S(C)(=O)=O)C[C@H]3O2)n1`: the cytotoxicity at 10 µM is -11.3%.
The same measure for `CC(=O)Nc1ccn(Cc2ccccc2)n1`: 2.04%.
The same measure for `Cc1nn(C)c(C)c1-c1nccnc1CC1CCNCC1`: -2.38%.
Regarding `NC(=O)CN1CCCCC1c1ccc(-n2ccnc2)nc1` (configuration not stated), the cytotoxicity at 10 µM was 1.6%.
The same measure for `COc1cccc(CC(=O)NC(C)c2nc3cccnc3n2C(C)C)c1` (configuration not stated): -22.6%; for `O=C(O)CN1CCOCC(Cc2ccc(Cl)cc2)C1` (configuration not stated): -25.7%.
The same measure for `O=C1NCC2(CCCN(Cc3cccnc3)C2)Oc2ccccc21` (configuration not stated): -24.1%; for `CN(CCN(C)S(=O)(=O)CC1CCOCC1)c1ccccc1`: -9.65%; for `CC(C)N(C)S(=O)(=O)N1CCN(Cc2ccco2)CC1`: -0.796%.
Then `COCc1c(Cl)cccc1NC(=O)CNC(=O)C(C)(C)C`, with -5.73%; and `CN1CCOC(CNCC(=O)NCCCc2ccccc2)C1` (configuration not stated), with -3.23%; and `OC1(CN2CCCC(Cn3cncn3)C2)CCCCC1` (configuration not stated), with 2.96%.
Turning to `CC(c1ncc(C(C)(C)C)o1)N1CCN(c2ccncc2)CC1` (configuration not stated), the cytotoxicity at 10 µM was determined as 18.5%.
The same measure for `COc1cc(C2(C(=O)N3CCN(CC(C)O)CC3)CC2)ccc1C` (configuration not stated): -2.43%.
For `O=C(CS(=O)(=O)c1ccccn1)NC1CCCc2ccccc21` (configuration not stated), the cytotoxicity at 10 µM was -4.04%.
With `NS(=O)(=O)c1ccc(CNC(=O)c2ccc(Cl)cc2F)cc1`, the cytotoxicity at 10 µM is -1.59%.
The same measure for `O=C(Nc1ccnn1C1CCCC1)c1ccc(NC2CC2)nc1`: 4.75%; for `c1cncc(CN2CCC(NCCc3ccc4c(c3)OCO4)CC2)c1`: -9.62%.
Turning to `CC(C(=O)Nc1ncccn1)N1CCc2[nH]nc(C(F)(F)F)c2C1` (configuration not stated), the cytotoxicity at 10 µM was -0.583%.
The same measure for `CC(O)CN1CCC(CN(C)Cc2ccc(C#N)cc2)CC1` (configuration not stated): 0.788%; for `CCc1ccc(-c2nn3c(nc2=O)-c2ccccc2NC3C(=O)O)cc1` (configuration not stated): 11.2%; for `COc1ccc(Cl)cc1NC(=O)N(C)CC(O)COCCOC(C)C` (configuration not stated): 11.3%.
Then `CC(=O)NC1CCCN(c2ccc(C#N)cc2C(F)(F)F)C1` (configuration not stated), with 7.44%.
`CN(Cc1nccn1CC(F)(F)F)C(=O)c1ccc(F)c(F)c1`: the cytotoxicity at 10 µM was -0.394%.
Turning to `CCc1cn[nH]c1C1CCN(C(=O)c2cc(C(C)=O)c(C)[nH]c2=O)CC1`, the cytotoxicity at 10 µM was -2.23%.
Turning to `CCC(=O)Nc1cccc(OCC(=O)N2C[C@H]3CC[C@H]2C3)c1`, the cytotoxicity at 10 µM is -2.18%.
As for `CCC(C(=O)N(C)C)N1CCC(c2nccn2Cc2cscn2)CC1` (configuration not stated), the cytotoxicity at 10 µM amounted to 2.86%.
In the case of `Cc1ccc(C(C(=O)O)N(C)CCCN2CCOCC2)c(C)c1` (configuration not stated), the cytotoxicity at 10 µM worked out at 0.129%.
The same measure for `O=C(C1CNCCN1C(=O)CCOc1ccccc1)N1CCOCC1` (configuration not stated): 0.311%; for `CC(C)n1cnnc1CN(C)C(=O)CCn1cnc2ccccc2c1=O`: 6.4%.
Then `CCn1cc(CN2CCN(Cc3cc(C)cc(C)c3)C(=O)C2)cc1C#N`, with 1.72%.
In the case of `CCn1c(C2CCCN(Cc3cc(C)cc(C)c3)C2)nn(C)c1=O` (configuration not stated), the cytotoxicity at 10 µM was -3.12%.
Regarding `CCc1cc(N2CCS(=O)(=O)CC2)n2nc(C)c(C)c2n1`, the cytotoxicity at 10 µM was -4.02%.
The same measure for `CCOC(=O)CNC(=O)N1CCOC(Cc2ccc(OC)cc2)C1` (configuration not stated): -7.99%.
The same measure for `O=C(NCC(F)(F)C(F)F)c1cccnc1`: 15.4%.
As for `COC(=O)CCCC(=O)N(C)CC1Cc2ccccc2CN1C` (configuration not stated), the cytotoxicity at 10 µM was -12.4%.
Then `Cc1cccc(C(C(=O)NC(C)(C)CN2CCOCC2)N(C)C)c1` (configuration not stated), with -2.21%; and `OC1(CNc2ccc(-c3nc(C4CC4)no3)cn2)CCCCC1`, with 7.72%.
Consider `CC(Cc1ccc2c(c1)OCO2)c1cn(CCN2CCCC2)nn1` (configuration not stated), for which the cytotoxicity at 10 µM was 7.09%.
Then `Cn1nc(CN2CCC(c3ccncc3)CC2)c2c(Cl)cccc21`, with -6.06%.
The same measure for `O=S(=O)(NCCc1nc(-c2cccnc2)n[nH]1)NCc1ccccc1`: 7.02%; for `CSCc1noc(Cn2ccc3ccccc3c2=O)n1`: 3.63%.
Then `Cc1cc(C)nc(N2C[C@H]3OC(=O)N(CCc4cccc(Cl)c4)[C@H]3C2)n1`, with 6.72%; and `Cc1ccc(CCNC(=O)Cn2nc(C)n(Cc3ccccc3)c2=O)s1`, with -3.66%; and `CC(=O)N1CCC(Nc2cc(F)ccc2OCC2CCCO2)CC1` (configuration not stated), with -14.3%.
For the compound `COc1ncccc1NC(=O)N(Cc1ccco1)C1CC1`, the cytotoxicity at 10 µM worked out at 5.25%.
The same measure for `COc1ccc(Cl)cc1CC(=O)NS(=O)(=O)c1ccc(C(N)=O)cc1`: -2.64%; for `COc1cc(CCC(=O)NC(C)(C)C)ccc1OCC(F)(F)F`: -8.76%.
The same measure for `NC(=O)NCC1CCCCN1C(=O)c1cccc(Cl)c1` (configuration not stated): -7.6%; for `Cc1noc2ncc(C(=O)NCC3CCCO3)cc12` (configuration not stated): -10.2%; for `Cc1nn(C)c(N(C)C)c1CNC1CCOc2c(Cl)cccc21` (configuration not stated): -5.36%.
For the compound `Cc1nc(-c2ccco2)ccc1C(=O)N1CCn2c(C)nnc2C1`, the cytotoxicity at 10 µM is -5.83%.
Then `O=C(CN1CCC(c2ccnn2CCO)CC1)NCC1CCCCC1`, with -0.463%; and `Cc1cc(CN2CCN(CC(O)c3cccc(F)c3)CC2)no1` (configuration not stated), with -12.2%; and `Cc1nc(C)n(CC2CCCN2Cc2cn3ccccc3n2)n1` (configuration not stated), with -3.05%.
Regarding `CN(CC(=O)Nc1ccc(Br)cn1)C(=O)C(C)(C)C`, the cytotoxicity at 10 µM is -11.9%.
With `CSC(C)C(=O)N(C)CC(=O)Nc1ccc(Br)cn1` (configuration not stated), the cytotoxicity at 10 µM is -7.18%.
Then `CC(C)c1nc(C2CCCN2CC(=O)Nc2cccnc2)no1` (configuration not stated), with -10.1%.
For `NC(=O)CC1CCN(C(=O)NCCc2ccc(Cl)s2)CC1`, the cytotoxicity at 10 µM is -8.03%.
Then `O=C(NCCC(=O)N1CCCCCCC1)c1ccoc1`, with -22.2%; and `CCN(CC)CC1CCN(Cc2ccn(C)c(=O)c2)CC1`, with -14.7%; and `Cc1nnc2n1CCN(CC(=O)Nc1cc(C(C)C)no1)C2`, with -6.93%.
With `CNC(=O)NC(=O)CN(CC(C)O)c1ccccc1` (configuration not stated), the cytotoxicity at 10 µM is 10.9%.
As to `Cc1cc(NC(=O)NCc2ccccc2OC(F)F)n(C)n1`, the cytotoxicity at 10 µM amounted to 2.29%.
Then `CC(C)NC(=O)N1C[C@H](OCc2cccnc2)[C@H]2COC[C@H]21`, with 6.43%; and `Cc1noc(C(C)C)c1C(=O)NCCCN1CCNCC1`, with -24.7%.
The same measure for `Cc1cc(C(=O)N2CCc3nc(C4CCCCN4)ncc3C2)cs1` (configuration not stated): -22.4%; for `Cc1cccc(CN2C(=O)CO[C@@H]3CN(C4CCOCC4)C[C@H]32)c1`: -146%.
